The source made the active and inactive calls. The rule behind the calls is not given here.
Key:
PC-12 [1] = assay: (§1) Prevention of H2O2-induced calcium overload in rat PC12 cells assessed as reduction in intracellular free calcium by measuring mean fluorescence intensity at 10 uM pretreated with compound followed by H2O2 addition measured after 24 hrs by Fluo-3AM based fluorescence assay (reference value: 17791.36%); format: functional
PC-12 [2] = assay: Protection against H2O2-induced apoptosis in rat PC12 cells assessed as late apoptotic cells at 20 uM incubated for 24 hrs by annexin V FITC/propidium iodide staining based flow cytometry (reference value: 16.2 %); format: functional
PC-12 [3] = assay: Neuroprotective activity against H2O2-induced cell damage in rat PC12 cells assessed as cell viability at 20 uM after 24 hrs by MTT assay (reference value: 46 +/- 4.12 %); format: functional; details: read-out: Activity
PC-12 [4] = assay: as §1, with “6-OHDA-induced” for “H2O2-induced”, “6-OHDA” for “H2O2”, “6708.18%)” for “17791.36%)”; format: functional
PC-12 [5] = assay: Protection against H2O2-induced apoptosis in rat PC12 cells assessed as viable cells at 20 uM incubated for 24 hrs by annexin V FITC/propidium iodide staining based flow cytometry (reference value: 79.3 %); format: functional; details: read-out: Activity
[6] = molecular target: T1, Nuclear factor erythroid 2-related factor 2 (Rattus norvegicus) (UniProt O54968); assay: Activation of Nrf2 in rat PC12 cells assessed as increase in Nrf2 protein level at 20 uM after 3 hrs by Western blot analysis; format: cell-based; details: PC-12, filed as activator
T1 sequence (whole entry): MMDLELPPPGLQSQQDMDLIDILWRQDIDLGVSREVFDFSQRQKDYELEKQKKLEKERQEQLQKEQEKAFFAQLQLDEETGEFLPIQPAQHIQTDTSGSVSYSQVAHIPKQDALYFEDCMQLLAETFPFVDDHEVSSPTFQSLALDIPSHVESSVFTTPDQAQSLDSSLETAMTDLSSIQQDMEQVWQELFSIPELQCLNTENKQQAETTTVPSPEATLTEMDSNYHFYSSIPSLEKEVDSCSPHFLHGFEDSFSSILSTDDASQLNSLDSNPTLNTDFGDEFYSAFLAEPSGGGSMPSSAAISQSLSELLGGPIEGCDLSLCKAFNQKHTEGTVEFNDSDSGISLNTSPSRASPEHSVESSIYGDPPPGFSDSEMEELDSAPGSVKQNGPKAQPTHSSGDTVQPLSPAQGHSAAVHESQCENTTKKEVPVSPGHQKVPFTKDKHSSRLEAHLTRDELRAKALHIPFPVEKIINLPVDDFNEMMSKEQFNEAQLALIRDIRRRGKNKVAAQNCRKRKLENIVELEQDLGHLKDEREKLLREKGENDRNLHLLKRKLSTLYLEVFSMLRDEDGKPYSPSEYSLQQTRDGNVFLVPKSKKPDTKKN

[7] = molecular target: T2, Nuclear factor erythroid 2-related factor 2 (Mus musculus) (UniProt Q60795); assay: Activation of Nrf2 in mouse BV2 cells assessed as inhibition of LPS-induced IL-6 production at 5 to 20 uM by ELISA; format: cell-based; details: BV-2, filed as activator, dose 5-20 µM
T2 sequence (whole entry): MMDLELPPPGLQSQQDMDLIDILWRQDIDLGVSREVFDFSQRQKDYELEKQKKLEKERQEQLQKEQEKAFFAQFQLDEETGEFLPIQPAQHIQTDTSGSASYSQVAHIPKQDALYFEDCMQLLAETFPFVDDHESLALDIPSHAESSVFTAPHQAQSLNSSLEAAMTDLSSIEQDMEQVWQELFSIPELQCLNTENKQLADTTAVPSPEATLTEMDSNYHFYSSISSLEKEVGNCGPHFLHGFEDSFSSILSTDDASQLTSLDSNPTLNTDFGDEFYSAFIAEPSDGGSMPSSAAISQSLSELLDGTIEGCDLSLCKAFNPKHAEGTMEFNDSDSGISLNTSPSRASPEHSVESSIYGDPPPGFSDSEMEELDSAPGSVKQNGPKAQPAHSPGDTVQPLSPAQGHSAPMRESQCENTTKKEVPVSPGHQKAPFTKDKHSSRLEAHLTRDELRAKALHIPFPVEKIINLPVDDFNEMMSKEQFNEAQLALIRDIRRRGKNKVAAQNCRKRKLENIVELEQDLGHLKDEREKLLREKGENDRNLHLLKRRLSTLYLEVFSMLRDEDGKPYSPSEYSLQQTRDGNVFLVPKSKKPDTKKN
Summary of the method: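 BV2 microglia pretreated with compound, then LPS-stimulated; IL-6 quantified by ELISA kit; mean ± SD, n = 3.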

[8] = molecular target: T1, Nuclear factor erythroid 2-related factor 2 (Rattus norvegicus); assay: Activation of Nrf2 in rat PC12 cells assessed as increase in GCLM protein level after 24 hrs by Western blot analysis; format: cell-based; details: PC-12, filed as activator, dose 5-20 µM
Summary of the method: (§2)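 PC12 cells treated with compound for 24 h at rising concentrations; NQO1, HO-1, TrxR1, GCLM, GCLC protein detected by Western blot.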

PC-12 [9] = assay: Prevention of H2O2-induced calcium overload in rat PC12 cells assessed as reduction in intracellular free calcium by measuring mean fluorescence intensity at 20 uM pretreated with compound followed by H2O2 addition by Fluo-3AM based fluorescence assay (reference value: 17791.36%); format: functional; details: time 24 hrs
[10] = molecular target: T1, Nuclear factor erythroid 2-related factor 2 (Rattus norvegicus); assay: Activation of Nrf2 in rat PC12 cells assessed as increase in GCLC protein level after 24 hrs by Western blot analysis; format: cell-based; details: PC-12, filed as activator, dose 5-20 µM; summary of the method: as §2
PC-12 [11] = assay: Protection against H2O2-induced mitochondrial dysfunction in rat PC12 cells assessed as change in mitochondrial membrane potential loss at 10 uM pretreated with compound followed by H2O2 addition by JC-1 staining based flow cytometry (reference value: 21.3 %); format: functional
Summary of the method: (§3)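 Mitochondrial membrane potential in PC12 cells pretreated with compound (5, 10, 20 μM), then exposed to H₂O₂ (200 μM) or 6-OHDA (150 μM). JC-1 staining, red-to-green fluorescence shift read by flow cytometry. Mean ± SD, n = 3.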

[12] = molecular target: T1, Nuclear factor erythroid 2-related factor 2 (Rattus norvegicus); assay: Activation of Nrf2 in rat PC12 cells assessed as increase in GCLC protein level at 20 uM after 24 hrs by Western blot analysis; format: cell-based; details: PC-12, filed as activator
PC-12 [13] = assay: Protection against 6-OHDA-induced mitochondrial dysfunction in rat PC12 cells assessed as change in mitochondrial membrane potential at 5 uM pretreated with compound followed by 6-OHDA addition by JC-1 staining based flow cytometry (reference value: 73.2 %); format: functional; summary of the method: as §3
PC-12 [14] = assay: Protection against 6-OHDA-induced mitochondrial dysfunction in rat PC12 cells assessed as change in mitochondrial membrane potential at 10 uM pretreated with compound followed by 6-OHDA addition by JC-1 staining based flow cytometry (reference value: 73.2 %); format: functional; summary of the method: as §3
PC-12 [15] = assay: Cytoprotective activity against 6-OHDA-induced neurotoxicity in rat PC12 cells assessed as reduction in LDH release at 5 to 20 uM preincubated for 24 hrs followed by 6-OHDA treatment by LDH assay; format: functional, cell-based; details: dose 5-20 µM
Summary of the method: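 PC12 cells pretreated with compound (5, 10, 20 μM) for 24 h, then H₂O₂ or 6-OHDA; membrane damage read as LDH leakage; mean ± SD of three independent experiments.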

PC-12 [16] = assay: Neuroprotective activity against 6-OHDA-induced cell death in rat PC12 cells assessed as cell viability at 20 uM preincubated for 30 mins in presence of brusatol […] and measured after 24 hrs by MTT assay; format: functional, cell-based; details: time 24.5 hrs

What does the source list for `CCN(C)C(=O)N1CCN(C(=O)/C=C/c2ccc(F)cc2)C1=O`?
Flu intensity (PC-12 [1]): 7793.41; Activity (PC-12 [2]): 3.7%; viability at 20 µM (PC-12 [3]): 75%; Flu intensity (PC-12 [4]): 4204.33; viability at 20 µM (PC-12 [5]): 93.7%; Activity [6]: Active; Activity [7]: Active; Activity [8]: Dose-dependent effect; Flu intensity (PC-12 [9]): 6730.32; Activity [10]: Dose-dependent effect; Activity (PC-12 [11]): 9.7%; Activity [12]: Active; Activity (PC-12 [13]): 79.4%; Activity (PC-12 [14]): 83.6%; Activity (PC-12 [15]): Active; Activity (PC-12 [16]): inactive

— ChEMBL document CHEMBL4732088, “Identification and optimization of piperlongumine analogues as potential antioxidant and anti-inflammatory agents via activation of Nrf2” (Eur J Med Chem, 2021)
